# Measurements as given in PubChem BioAssay AID373 (The Scripps Research Institute Molecular Screening Center, 2006).
# The whole screen tested about 60,000 compounds, of which about 60 (0.1%) were called active.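 The calls were made as follows: active = activation above the screen-wide mean plus 3 SD (cut at about 4.5% in these data, passing the limit was not always enough); inactive = the rest, inconclusive results apart.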 The sample as a whole holds a higher share of actives than the screen did.
# Biological target: Sphingosine 1-phosphate receptor 3 (Homo sapiens) (UniProt Q99500)
# Sequence (Q99500 whole entry, looked up): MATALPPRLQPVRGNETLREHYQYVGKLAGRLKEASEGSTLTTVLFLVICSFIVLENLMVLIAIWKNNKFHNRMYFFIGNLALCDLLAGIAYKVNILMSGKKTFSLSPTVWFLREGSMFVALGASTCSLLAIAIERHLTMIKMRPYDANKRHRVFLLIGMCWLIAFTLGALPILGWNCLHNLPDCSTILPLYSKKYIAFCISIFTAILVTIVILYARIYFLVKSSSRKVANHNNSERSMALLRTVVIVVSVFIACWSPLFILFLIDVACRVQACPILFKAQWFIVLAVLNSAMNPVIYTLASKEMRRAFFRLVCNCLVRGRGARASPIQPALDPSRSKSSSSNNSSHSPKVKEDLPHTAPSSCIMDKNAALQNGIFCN
# Assay: activators of S1P3 receptor signaling – cell-based, primary and confirmation, NFAT-BLA reporter, primary screen (AID 373)
# Outline: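 Assay system: stable CHO line with human S1P3, Gα16, NFAT-BLA reporter; Detection: FRET β-lactamase substrate fluorescence, excitation 405 nm, 460/535 nm emission ratio, background-subtracted; Read-out: percent activation versus median 1 µM S1P response, basal-subtracted, per plate; Incubation: cells plated overnight, compound 4 h 37 °C, substrate 2 h RT.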
# [1] = S1P3 NFAT-BLA reporter cells, agonism, FRET ratio, at 4.5 µM, stronger effect = higher value, relative to 1 µM S1P, basal subtracted
compound,measurement,setting,value
CC(C)c1ccc(NC(=O)NC2CCCCC2)cc1,activation,[1],0% (inactive)
Cc1ccc2nc(NC(=O)C3CCN(S(=O)(=O)c4ccc5c(c4)oc(=O)n5C)CC3)sc2c1,activation,[1],-0.9% (inactive)
O=C(O)CCCC(=O)Nc1ccccc1-n1ccnc1,activation,[1],-0.2% (inactive)
CCCOc1cccc(C(=O)Nc2nnn(CCC)n2)c1,activation,[1],0% (inactive)
COc1ccc(-c2noc(COc3ccc(Cl)c(C)c3)n2)cc1,activation,[1],-0.7% (inactive)
Cc1cc(C)nc(N(C#N)CC(=O)Nc2ccccc2)n1,activation,[1],-0.7% (inactive)
Cc1nn(-c2cc(Cl)ccc2N)c(=O)c2ccccc12,activation,[1],-1.6% (inactive)
CCOCC(=O)NCc1ccc2c(c1)cc(C)n2C,activation,[1],-0.3% (inactive)
CN(CC(=O)NC1CCCCC1)S(=O)(=O)c1cccc2cccnc12,activation,[1],-1.1% (inactive)
COc1ccc(S(=O)(=O)N2CCC(C(=O)N3CCOCC3)CC2)cc1OC,activation,[1],-0.8% (inactive)
Cc1ccn2cc(C(=O)NC3CCN(Cc4ccccc4)CC3)nc2c1,activation,[1],-0.2% (inactive)
CC(=O)N1CCN(C(=O)Nc2cccc(C(F)(F)F)c2)CC1,activation,[1],-0.4% (inactive)
O=C(Nc1nccs1)C1CCCN1S(=O)(=O)c1cccc2cccnc12 (centres undefined),activation,[1],-0.3% (inactive)
Cc1cccc2c1N(CC(=O)OC(C)C)C(=O)C2=O,activation,[1],-0.6% (inactive)
COc1ccccc1Nc1ncnc2c1oc1ccccc12,activation,[1],-1% (inactive)
Cc1cnc(NC(=O)CSc2nnc(-c3ccc(Cl)cc3Cl)n2N)s1,activation,[1],-0.7% (inactive)
CC12CN3CC(C)(CN(C1)C3c1ccc(Cl)cc1Cl)C2=O (centres undefined),activation,[1],-0.5% (inactive)
CC(=O)Nc1ccc(NS(=O)(=O)c2cc(C)sc2C)cc1,activation,[1],-0.3% (inactive)
Cc1ccc(S(=O)(=O)N2CCC(N3CCCCCC3)CC2)cc1,activation,[1],-2.7% (inactive)
CC1COC2C(O1)N(S(C)(=O)=O)CCN2S(C)(=O)=O (centres undefined),activation,[1],-1.9% (inactive)
CCOc1ccc(C2C(C(=O)O)c3ccccc3C(=O)N2CCN2CCOCC2)cc1 (centres undefined),activation,[1],-0.7% (inactive)
CC(C)N(C(=O)Cn1c(SCC(=O)N2CCN(c3ccccc3)CC2)nc2ccccc21)C(C)C,activation,[1],0.4% (inactive)
CCn1c(SCC(=O)Nc2cccc(F)c2)nnc1-c1cc2cc(Br)ccc2o1,activation,[1],0.7% (inactive)
CC1CCN(C(=O)CSc2ccc3nnc(-c4cccc(F)c4)n3n2)CC1,activation,[1],-0.5% (inactive)
CCOc1ccc(OCC)c(NC(=O)C(NS(=O)(=O)c2ccc3c(c2)oc(=O)n3C)C(C)C)c1 (centres undefined),activation,[1],0.3% (inactive)
CC1CCN(Cc2nc3c(c(=O)n(C)c(=O)n3C)n2CCc2ccccc2)CC1,activation,[1],-0.7% (inactive)
CCc1c(C)c2c(C)[nH]nc2oc1=O,activation,[1],0.6% (inactive)
CCCCC(=O)N(c1ccc(OC)cc1)C1C=CS(=O)(=O)C1 (centres undefined),activation,[1],-0.5% (inactive)
COc1ccc(-c2nc(CS(=O)CC(=O)NCc3cccnc3)c(C)o2)cc1OC (centres undefined),activation,[1],-0.9% (inactive)
CCn1c(SCC(=O)NCc2ccco2)nnc1-c1ccc(N)cc1,activation,[1],1.1% (inactive)
CCN(CC)S(=O)(=O)c1ccc2nc(COC(=O)c3n[nH]c4ccccc34)[nH]c2c1,activation,[1],0% (inactive)
C[N+](C)(C)CCOP(=O)([O-])OC[C@H](O)CO,activation,[1],-3.9% (inactive)
c1ccc(Nc2n[nH]nc2-c2ccccc2)cc1,activation,[1],-1.7% (inactive)
O=C(c1ccc(-n2cnnn2)cc1)N1CCN(C(c2ccccc2)c2ccccc2)CC1,activation,[1],0.7% (inactive)
O=C(NCc1cn2ccsc2n1)Nc1cccc(Cl)c1,activation,[1],1.1% (inactive)
Cc1cccc(CSc2nnc(Cn3c(=O)sc4ccccc43)n2C)c1,activation,[1],-0.9% (inactive)
Cc1cc(C)cc(N(CC(=O)NCC2CCCO2)S(=O)(=O)c2c(C)noc2C)c1 (centres undefined),activation,[1],-0.2% (inactive)
CCOC(=O)c1ccc(-c2ccc(C(=O)Nc3cccnc3)o2)cc1,activation,[1],0.3% (inactive)
Cc1ccc(-c2noc(CCC(=O)Nc3ccccc3N3CCN(C)CC3)n2)cc1,activation,[1],0.8% (inactive)
CCN(CC)CCCN1C(=O)C(=O)/C(=C(/O)c2c(C)nc3ccccn23)C1c1ccc(C)o1 (centres undefined),activation,[1],0.3% (inactive)
CNC(=O)Nc1cc(C(C)(C)C)no1,activation,[1],-0.1% (inactive)
COc1ccc(CCn2c(-c3ccco3)nc3nc4ccccc4nc32)cc1OC,activation,[1],-1.1% (inactive)
Cc1ccc(-c2c3c(=O)n(C)c(=O)n(C)c3cn2-c2ccccc2O)cc1,activation,[1],0.1% (inactive)
COc1cccc(-n2c(Cc3cc(=O)[nH]c(=O)[nH]3)nnc2SCC(=O)Nc2ccccc2)c1,activation,[1],0.3% (inactive)
Cc1cccc(NC(=O)COc2ccc(Br)cc2C)n1,activation,[1],-1% (inactive)
Cc1cc(/C=N/n2cnnc2)c(C)n1-c1ccc2ncccc2c1,activation,[1],0.1% (inactive)
CCOCCCNC(=O)Cc1cc(=O)[nH]c(=O)[nH]1,activation,[1],0.5% (inactive)
O=S(=O)(Nc1ccccc1N1CCOCC1)c1ccc(Cl)s1,activation,[1],0.7% (inactive)
O=c1cc(Cn2nnc(-c3ccc(Cl)cc3)n2)nc2sccn12,activation,[1],-0.5% (inactive)
O=C(CSc1nnc(-c2ccco2)n1-c1ccccc1)NCCc1ccccc1,activation,[1],0% (inactive)
COc1ccc(C(=O)c2oc3ccc(Br)cc3c2NC(C)=O)cc1,activation,[1],-0.9% (inactive)
Cc1cc(C)c(NC(=O)CS(=O)CC(=O)Nc2cccnc2)c(C)c1 (centres undefined),activation,[1],0.3% (inactive)
COc1ccc(-n2nnc3c(=O)n(CC(=O)N4CCC(Cc5ccccc5)CC4)cnc32)cc1,activation,[1],-0.4% (inactive)
Cc1ccc(C(=O)N(CN2CCCC2=O)c2ccc(F)cc2)cc1,activation,[1],-1.3% (inactive)
CC1CC(C)CN(CC(=O)Nc2ccc(S(N)(=O)=O)cc2)C1 (centres undefined),activation,[1],-0.9% (inactive)
CN(C)c1nc2n(c(=O)n1)CCO2,activation,[1],0.6% (inactive)
c1ccc2c(c1)OCC(c1nn3cnnc3s1)O2 (centres undefined),activation,[1],-0.3% (inactive)
Cc1ccc(C(c2sc3nc(C)nn3c2O)N2CCN(c3ccc(F)cc3)CC2)cc1 (centres undefined),activation,[1],0.6% (inactive)
CC(C)(C)Oc1ncc(Br)c(OC(C)(C)C)n1,activation,[1],-0.4% (inactive)
N#Cc1c(N)n(CCOC(=O)c2ccc(Cl)cc2)c2nc3ccccc3nc12,activation,[1],2.5% (inactive)
COc1ccc(C(C)=O)cc1COC(=O)Cn1cnc2ccccc2c1=O,activation,[1],0.7% (inactive)
Cc1cc(C(F)(F)F)nn1CC(=O)N1CCCC1,activation,[1],-0.4% (inactive)
CCCc1[nH]nc2c1C(c1ccc(OC)c(Cn3nc(C)c(Br)c3C)c1)C(C#N)=C(N)O2 (centres undefined),activation,[1],-0.7% (inactive)
O=C(CN1CCOc2ccccc21)N1CCC(Cc2ccccc2)CC1,activation,[1],-0.9% (inactive)
Cc1cc(=O)[nH]c(SCC(N)=O)c1C#N,activation,[1],-1% (inactive)
CCc1nc2ccccc2n(CCOCCOCCn2c(=O)c(CC)nc3ccccc32)c1=O,activation,[1],1.3% (inactive)
O=C(CC1OC(=O)c2ccccc21)NC1CCCCC1 (centres undefined),activation,[1],-0.8% (inactive)
O=C(O)CCN1C(=O)CC2(CCCCC2)C1=O,activation,[1],-0.4% (inactive)
CCn1cc(NC(=O)Nc2ccc(OC)c(OC)c2)c(C(N)=O)n1,activation,[1],-0.9% (inactive)
C=CCn1c(=O)c2ccccc2n2c(SCC(=O)N3CCCc4ccccc43)nnc12,activation,[1],-2.3% (inactive)
OC(COc1ccc2ccccc2c1)CN1CCOCC1 (centres undefined),activation,[1],0.6% (inactive)
Cc1ccc2nc(-c3ccccc3)cc(C(=O)O)c2c1,activation,[1],0.7% (inactive)
Cc1cccc(NC(=O)C2CCCN2S(=O)(=O)c2ccc(F)cc2)c1C (centres undefined),activation,[1],-1.1% (inactive)
Cc1nc(Nc2ccc3c(c2)OCCO3)c2nnn(Cc3ccccc3Cl)c2n1,activation,[1],-1.2% (inactive)
COc1ccccc1N=C1SC(C)CN1C(=O)C1CCC1 (centres undefined),activation,[1],0.5% (inactive)
O=S(=O)(NCc1ccccn1)c1ccc(F)cc1,activation,[1],-1.2% (inactive)
Cc1cc(C)n(-c2nc(SCC(=O)N3CCCC3)c3c4c(sc3n2)CCCC4)n1,activation,[1],0% (inactive)
COCCNc1nc(-n2nc(C)cc2C)nc2sc3c(c12)CCCC3,activation,"S1P3 NFAT-BLA reporter cells, agonism, FRET ratio; at 4.5 µM; stronger effect = higher value; relative to 1 µM S1P, basal subtracted",18.4% (active)
same,activation,"S1P3 NFAT-BLA reporter cells, agonism, FRET ratio; measured here: confirmation screen, triplicate average; at 4.5 µM; stronger effect = higher value; relative to 1 µM S1P, basal subtracted",25.3%
COCCn1c(C)cc(C(=O)CSc2ncnc3sc4c(c23)CCC4)c1C,activation,[1],-1% (inactive)
CC1=CC(C)(C)N(C(=O)CSc2nccn2C)c2cc(C)ccc21,activation,[1],0.7% (inactive)
O=C(CCSCCc1ccccn1)Nc1nccs1,activation,[1],-0.7% (inactive)
COc1ccc(-c2nnc(SCC(=O)NC3CCCCC3)o2)cc1OC,activation,[1],-0.8% (inactive)
CCOC(=O)Cn1c(=O)oc2cc(S(=O)(=O)N(C)Cc3ccco3)ccc21,activation,[1],0.3% (inactive)
O=C(CN1C(=O)C2C3C=CC(C3)C2C1=O)NCCc1ccccc1Cl (centres undefined),activation,[1],0.1% (inactive)
CCOC(=O)C(C)Oc1cccc2c(=O)n(CC(=O)N3CCc4ccccc43)ccc12 (centres undefined),activation,[1],-1.6% (inactive)
Cc1cc(Nc2cccc(C)c2C)n2ncnc2n1,activation,[1],-1.3% (inactive)
COCCOC(=O)C1=C(C)NC(=O)NC1c1ccc(Cl)cc1 (centres undefined),activation,[1],-2.2% (inactive)
O=C(Cn1cnc2c(nnn2-c2ccccc2)c1=O)N1CCC(Cc2ccccc2)CC1,activation,[1],-1.2% (inactive)
COC(=O)c1ccc(OC(=O)c2nn(C)cc2Cl)c(OC)c1,activation,[1],-1% (inactive)
COc1ccc(-c2nnc(SC(=O)N3c4ccccc4Sc4ccccc43)o2)cc1,activation,[1],-1.5% (inactive)
CC1(C)CCCC2=C1CC1C(=O)N(c3ccccc3)C(=O)C1C2 (centres undefined),activation,[1],-0.8% (inactive)
C=CCNC(=O)CCCOc1cccc(C)c1,activation,[1],0.2% (inactive)
O=C(CCOc1ccccc1)NCc1ccccc1,activation,[1],0.1% (inactive)
O=C(CCC(=O)OCC(F)(F)C(F)F)NCc1ccccc1,activation,[1],-0.2% (inactive)
COc1c(Br)cc2c(C)c(C(=O)N3CCOCC3)oc2c1Br,activation,[1],1.5% (inactive)
CCCN(CCC)C(=O)C1c2ccccc2Oc2ccccc21,activation,[1],-1.3% (inactive)
COc1ccccc1CNC(=O)CCCNS(=O)(=O)c1cccc2nsnc12,activation,[1],1.2% (inactive)
COCCNC(=O)Cn1cc2c(n1)CCCCC2,activation,[1],-0.2% (inactive)
